Activity calls are given as the source filed them. The calls are words filed in the database; no cut-off is given here.
Columns and labels:
[1] = molecular target: cAMP-dependent protein kinase catalytic subunit PRKX (Homo sapiens) (UniProt P51817); assay: Inhibition of PRKX (unknown origin) assessed as remaining activity at 1 uM by Kinome scan method relative to control
[2] = molecular target: Serine/threonine-protein kinase LATS2 (Homo sapiens) (UniProt Q9NRM7); assay: Inhibition of LATS2 (unknown origin) assessed as remaining activity at 1 uM by Kinome scan method relative to control
[3] = molecular target: Serine/threonine-protein kinase Nek9 (Homo sapiens) (UniProt Q8TD19); assay: Inhibition of NEK9 (unknown origin) assessed as remaining activity at 1 uM by Kinome scan method relative to control
[4] = molecular target: Serine/threonine-protein kinase N1 (Homo sapiens) (UniProt Q16512); assay: Inhibition of PKN1 (unknown origin) assessed as remaining activity at 1 uM by Kinome scan method relative to control
[5] = molecular target: T1, Serine/threonine-protein kinase 4 (Homo sapiens, UniProt Q13043); assay: Inhibition of recombinant His-tagged full-length MST1 (unknown origin) expressing in Escherichia coli assessed as MOB1a phosphorylation level incubated for 30 min in the presence of 30 uM ATP by immunoblot analysis
T1 sequence (Q13043 whole entry): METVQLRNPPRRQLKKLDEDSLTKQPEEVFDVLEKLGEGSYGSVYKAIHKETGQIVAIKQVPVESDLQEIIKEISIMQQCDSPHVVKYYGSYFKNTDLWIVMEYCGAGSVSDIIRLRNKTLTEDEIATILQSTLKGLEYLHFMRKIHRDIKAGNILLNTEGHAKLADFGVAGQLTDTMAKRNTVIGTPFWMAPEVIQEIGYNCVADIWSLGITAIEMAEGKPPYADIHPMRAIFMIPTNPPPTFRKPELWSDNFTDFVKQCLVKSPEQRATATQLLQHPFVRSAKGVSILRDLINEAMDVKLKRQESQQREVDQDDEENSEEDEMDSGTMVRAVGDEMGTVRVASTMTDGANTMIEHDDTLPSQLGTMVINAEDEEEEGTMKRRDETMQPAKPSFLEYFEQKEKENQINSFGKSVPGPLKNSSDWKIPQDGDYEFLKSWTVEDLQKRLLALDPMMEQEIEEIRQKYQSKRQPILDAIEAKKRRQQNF

[6] = molecular target: Serine/threonine-protein kinase VRK2 (Homo sapiens) (UniProt Q86Y07); assay: Inhibition of VRK2 (unknown origin) assessed as remaining activity at 1 uM by Kinome scan method relative to control
[7] = molecular target: Mitogen-activated protein kinase kinase kinase 4 (Homo sapiens) (UniProt Q9Y6R4); assay: Inhibition of MAP3K4 (unknown origin) assessed as remaining activity at 1 uM by Kinome scan method relative to control
Sequence of Mitogen-activated protein kinase kinase kinase 4 (Homo sapiens) (Q9Y6R4 whole entry): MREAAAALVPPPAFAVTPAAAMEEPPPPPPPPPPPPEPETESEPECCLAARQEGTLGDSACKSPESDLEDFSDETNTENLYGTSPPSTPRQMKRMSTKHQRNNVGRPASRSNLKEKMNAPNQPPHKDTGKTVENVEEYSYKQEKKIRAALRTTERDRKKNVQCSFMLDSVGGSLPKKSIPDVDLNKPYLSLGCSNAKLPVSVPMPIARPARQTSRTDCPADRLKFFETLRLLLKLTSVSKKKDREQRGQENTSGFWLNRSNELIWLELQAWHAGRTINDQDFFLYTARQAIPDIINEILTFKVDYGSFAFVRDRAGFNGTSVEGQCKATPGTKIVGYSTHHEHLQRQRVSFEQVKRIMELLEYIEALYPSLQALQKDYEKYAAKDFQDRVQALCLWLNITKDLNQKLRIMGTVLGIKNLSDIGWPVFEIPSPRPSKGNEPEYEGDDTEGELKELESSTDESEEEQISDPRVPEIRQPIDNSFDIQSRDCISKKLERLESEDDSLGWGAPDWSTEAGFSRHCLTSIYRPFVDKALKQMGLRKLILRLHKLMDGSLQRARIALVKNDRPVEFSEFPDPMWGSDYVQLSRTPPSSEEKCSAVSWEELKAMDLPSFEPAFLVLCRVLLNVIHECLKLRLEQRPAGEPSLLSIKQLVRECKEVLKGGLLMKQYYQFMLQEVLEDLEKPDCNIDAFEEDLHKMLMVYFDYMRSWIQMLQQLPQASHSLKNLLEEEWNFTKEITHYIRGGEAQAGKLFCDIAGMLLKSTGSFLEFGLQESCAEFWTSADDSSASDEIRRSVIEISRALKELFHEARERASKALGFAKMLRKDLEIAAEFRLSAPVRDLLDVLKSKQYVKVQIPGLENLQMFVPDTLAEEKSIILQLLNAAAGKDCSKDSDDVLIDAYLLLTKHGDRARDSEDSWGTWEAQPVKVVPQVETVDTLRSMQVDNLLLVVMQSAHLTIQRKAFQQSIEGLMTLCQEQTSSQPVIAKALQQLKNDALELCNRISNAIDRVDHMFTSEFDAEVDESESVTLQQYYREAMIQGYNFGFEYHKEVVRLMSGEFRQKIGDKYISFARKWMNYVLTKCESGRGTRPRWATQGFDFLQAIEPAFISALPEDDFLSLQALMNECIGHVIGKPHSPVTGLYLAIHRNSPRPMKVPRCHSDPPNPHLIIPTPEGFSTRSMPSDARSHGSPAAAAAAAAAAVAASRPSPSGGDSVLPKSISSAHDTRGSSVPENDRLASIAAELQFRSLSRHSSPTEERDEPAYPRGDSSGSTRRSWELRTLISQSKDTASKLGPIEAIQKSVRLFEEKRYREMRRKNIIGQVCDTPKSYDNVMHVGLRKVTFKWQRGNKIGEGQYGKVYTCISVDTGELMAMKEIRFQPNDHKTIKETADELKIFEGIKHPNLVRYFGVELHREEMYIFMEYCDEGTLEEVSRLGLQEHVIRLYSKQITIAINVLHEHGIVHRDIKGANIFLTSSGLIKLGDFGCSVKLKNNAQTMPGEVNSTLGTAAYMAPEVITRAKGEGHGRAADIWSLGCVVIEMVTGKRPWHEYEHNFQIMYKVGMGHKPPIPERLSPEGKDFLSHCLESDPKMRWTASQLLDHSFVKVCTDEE

[8] = molecular target: Mitogen-activated protein kinase kinase kinase 1 (Homo sapiens) (UniProt Q13233); assay: Inhibition of MAP3K1 (unknown origin) assessed as remaining activity at 1 uM by Kinome scan method relative to control
Sequence of Mitogen-activated protein kinase kinase kinase 1 (Homo sapiens) (Q13233 whole entry): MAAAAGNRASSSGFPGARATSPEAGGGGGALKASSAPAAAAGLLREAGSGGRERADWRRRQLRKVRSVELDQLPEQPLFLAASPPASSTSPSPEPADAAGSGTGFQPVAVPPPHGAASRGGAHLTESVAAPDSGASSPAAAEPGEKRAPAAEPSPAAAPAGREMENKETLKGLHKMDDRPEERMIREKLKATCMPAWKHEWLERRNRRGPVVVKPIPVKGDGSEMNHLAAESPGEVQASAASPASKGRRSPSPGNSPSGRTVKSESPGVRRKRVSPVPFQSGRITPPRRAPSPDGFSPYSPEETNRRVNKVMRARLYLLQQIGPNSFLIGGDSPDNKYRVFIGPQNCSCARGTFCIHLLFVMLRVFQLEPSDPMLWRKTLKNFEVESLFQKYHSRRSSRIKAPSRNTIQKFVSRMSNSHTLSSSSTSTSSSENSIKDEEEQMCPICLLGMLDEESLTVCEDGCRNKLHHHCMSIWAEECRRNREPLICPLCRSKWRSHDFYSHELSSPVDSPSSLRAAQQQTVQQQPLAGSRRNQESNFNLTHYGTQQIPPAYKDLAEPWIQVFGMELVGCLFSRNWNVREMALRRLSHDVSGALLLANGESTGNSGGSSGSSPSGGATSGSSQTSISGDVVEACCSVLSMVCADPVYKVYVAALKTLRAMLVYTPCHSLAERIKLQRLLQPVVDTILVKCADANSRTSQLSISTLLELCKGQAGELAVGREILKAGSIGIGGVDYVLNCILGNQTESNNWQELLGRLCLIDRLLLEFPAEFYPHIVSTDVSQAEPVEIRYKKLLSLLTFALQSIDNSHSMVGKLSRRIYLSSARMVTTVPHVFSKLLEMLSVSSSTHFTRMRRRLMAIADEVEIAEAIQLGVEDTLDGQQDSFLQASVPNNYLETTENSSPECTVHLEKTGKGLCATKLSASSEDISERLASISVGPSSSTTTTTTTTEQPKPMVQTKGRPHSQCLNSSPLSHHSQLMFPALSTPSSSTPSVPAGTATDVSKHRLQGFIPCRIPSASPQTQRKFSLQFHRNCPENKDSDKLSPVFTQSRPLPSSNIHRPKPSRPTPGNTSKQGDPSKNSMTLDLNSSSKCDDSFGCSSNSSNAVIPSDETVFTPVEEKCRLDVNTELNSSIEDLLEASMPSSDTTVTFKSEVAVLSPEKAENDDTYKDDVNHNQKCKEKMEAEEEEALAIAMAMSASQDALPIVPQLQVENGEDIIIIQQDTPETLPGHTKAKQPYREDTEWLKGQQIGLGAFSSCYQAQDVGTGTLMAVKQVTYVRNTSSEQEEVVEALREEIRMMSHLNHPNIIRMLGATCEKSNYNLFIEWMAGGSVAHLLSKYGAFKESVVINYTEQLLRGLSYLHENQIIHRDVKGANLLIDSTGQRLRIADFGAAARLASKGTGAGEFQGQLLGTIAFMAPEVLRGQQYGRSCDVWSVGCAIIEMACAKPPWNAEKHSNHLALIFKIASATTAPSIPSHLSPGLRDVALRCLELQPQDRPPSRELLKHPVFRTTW

[9] = molecular target: Serine/threonine-protein kinase Nek10 (Homo sapiens) (UniProt Q6ZWH5); assay: Inhibition of NEK10 (unknown origin) assessed as remaining activity at 1 uM by Kinome scan method relative to control
Mus musculus = assay: Protection against APAP induced liver injury in mouse assessed as decrease in ALT level at 1 mg/kg, ip administered at 2.5 hrs in the presence of NAC; type: functional, organism-based; settings: Serum
[10] = molecular target: Dual serine/threonine and tyrosine protein kinase (Homo sapiens) (UniProt Q6XUX3); assay: Inhibition of RIPK5 (unknown origin) assessed as remaining activity at 1 uM by Kinome scan method relative to control
[11] = test system: Tyrosine-protein kinase ABL1 (Homo sapiens), P00519 [T315I]; assay: Inhibition of ABL1 T315I mutant (unknown origin) assessed as remaining activity at 1 uM by Kinome scan method relative to control
Method in brief: (§1)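 Active-site-dependent competition-binding (KINOMEscan) panel of 468 kinases, test compound at 1 μM (from a 10 mM DMSO stock). Read-out is ctrl% = (test signal − positive control signal)/(negative control signal − positive control signal) × 100. DMSO is the negative control (100%) and a control compound is the positive control (0%). Lower ctrl% means tighter binding.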

[12] = molecular target: Serine/threonine-protein kinase 32C (Homo sapiens) (UniProt Q86UX6); assay: Inhibition of YANK3 (unknown origin) assessed as remaining activity at 1 uM by Kinome scan method relative to control
Sequence of Serine/threonine-protein kinase 32C (Homo sapiens) (Q86UX6 whole entry): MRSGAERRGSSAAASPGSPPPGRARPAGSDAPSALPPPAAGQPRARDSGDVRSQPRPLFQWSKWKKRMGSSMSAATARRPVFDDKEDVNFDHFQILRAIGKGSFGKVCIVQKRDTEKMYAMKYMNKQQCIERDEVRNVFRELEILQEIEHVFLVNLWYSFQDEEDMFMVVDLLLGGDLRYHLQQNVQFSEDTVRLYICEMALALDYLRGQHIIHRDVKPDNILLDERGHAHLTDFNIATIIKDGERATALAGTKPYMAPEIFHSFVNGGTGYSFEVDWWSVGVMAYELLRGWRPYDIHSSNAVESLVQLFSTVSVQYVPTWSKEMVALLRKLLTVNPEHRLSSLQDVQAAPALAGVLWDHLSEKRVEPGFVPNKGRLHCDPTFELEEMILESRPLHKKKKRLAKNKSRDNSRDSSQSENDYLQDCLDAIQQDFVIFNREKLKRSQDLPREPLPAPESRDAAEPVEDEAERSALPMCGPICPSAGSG

[13] = molecular target: Myosin-IIIa (Homo sapiens) (UniProt Q8NEV4); assay: Inhibition of MYO3A (unknown origin) assessed as remaining activity at 1 uM by Kinome scan method relative to control
[14] = molecular target: Calcium/calmodulin-dependent protein kinase type 1D (Homo sapiens) (UniProt Q8IU85); assay: Inhibition of CAMK1D (unknown origin) assessed as remaining activity at 1 uM by Kinome scan method relative to control
Method in brief: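 Active-site-dependent competition-binding profiling (KINOMEscan) at 1 μM against a 468-kinase panel; compound supplied from a 10 mM DMSO stock. Read-out is ctrl% = (test signal − positive control signal)/(negative control signal − positive control signal) × 100. DMSO is the negative control (100%) and a control compound the positive control (0%). Lower ctrl% means tighter binding.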

[15] = MRT (0 to infinity) in male Sprague-Dawley rat at 10 mg/kg, po measured for 24 hrs by LC-MS/MS analysis; type: ADME, organism-based; settings: in vivo
[16] = test system: Epidermal growth factor receptor (Homo sapiens), P00533 [L861Q]; assay: Inhibition of EGFR L861Q mutant (unknown origin) assessed as remaining activity at 1 uM by Kinome scan method relative to control
[17] = molecular target: Fibroblast growth factor receptor 3 (Homo sapiens) (UniProt P22607); assay: Inhibition of FGFR3 (unknown origin) assessed as remaining activity at 1 uM by Kinome scan method relative to control
[18] = molecular target: Dual specificity mitogen-activated protein kinase kinase 2 (Homo sapiens) (UniProt P36507); assay: Inhibition of MEK2 (unknown origin) assessed as remaining activity at 1 uM by Kinome scan method relative to control
Sequence of Dual specificity mitogen-activated protein kinase kinase 2 (Homo sapiens) (P36507 whole entry): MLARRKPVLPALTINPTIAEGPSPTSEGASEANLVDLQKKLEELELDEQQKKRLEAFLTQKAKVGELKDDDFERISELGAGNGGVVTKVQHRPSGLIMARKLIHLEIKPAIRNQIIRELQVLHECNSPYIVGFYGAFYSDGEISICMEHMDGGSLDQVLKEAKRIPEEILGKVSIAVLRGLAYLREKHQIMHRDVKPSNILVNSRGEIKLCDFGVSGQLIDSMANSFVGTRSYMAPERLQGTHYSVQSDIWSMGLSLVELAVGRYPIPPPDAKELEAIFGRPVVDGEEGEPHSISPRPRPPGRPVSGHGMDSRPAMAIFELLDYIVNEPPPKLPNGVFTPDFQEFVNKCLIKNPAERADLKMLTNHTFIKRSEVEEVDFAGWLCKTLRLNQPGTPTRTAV

[19] = test system: Epidermal growth factor receptor (Homo sapiens), P00533 [G719C]; assay: Inhibition of EGFR G719C mutant (unknown origin) assessed as remaining activity at 1 uM by Kinome scan method relative to control
[20] = molecular target: Serine/threonine-protein kinase TBK1 (Homo sapiens) (UniProt Q9UHD2); assay: Inhibition of TBK1 (unknown origin) assessed as remaining activity at 1 uM by Kinome scan method relative to control
Sequence of Serine/threonine-protein kinase TBK1 (Homo sapiens) (Q9UHD2 whole entry): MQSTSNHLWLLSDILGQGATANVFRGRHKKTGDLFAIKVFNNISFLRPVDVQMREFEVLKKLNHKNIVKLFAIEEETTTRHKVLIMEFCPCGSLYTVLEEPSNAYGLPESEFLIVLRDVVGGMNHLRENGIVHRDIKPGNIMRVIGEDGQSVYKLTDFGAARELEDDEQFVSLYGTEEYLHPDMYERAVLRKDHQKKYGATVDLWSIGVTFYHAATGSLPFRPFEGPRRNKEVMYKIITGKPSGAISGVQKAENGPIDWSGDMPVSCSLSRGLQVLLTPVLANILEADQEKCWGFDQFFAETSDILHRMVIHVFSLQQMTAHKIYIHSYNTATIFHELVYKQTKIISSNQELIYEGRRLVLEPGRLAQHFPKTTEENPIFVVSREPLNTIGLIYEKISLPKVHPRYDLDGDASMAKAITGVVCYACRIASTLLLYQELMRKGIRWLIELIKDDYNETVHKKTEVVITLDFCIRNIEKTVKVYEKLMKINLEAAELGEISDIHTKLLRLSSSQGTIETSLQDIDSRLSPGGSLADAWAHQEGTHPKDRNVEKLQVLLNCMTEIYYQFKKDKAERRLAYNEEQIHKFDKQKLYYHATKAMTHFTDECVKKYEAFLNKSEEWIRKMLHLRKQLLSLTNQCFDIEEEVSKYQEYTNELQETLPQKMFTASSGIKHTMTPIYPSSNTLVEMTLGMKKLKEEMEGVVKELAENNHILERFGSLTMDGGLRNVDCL

[21] = molecular target: Tyrosine-protein kinase Blk (Homo sapiens) (UniProt P51451); assay: Inhibition of BLK (unknown origin) assessed as remaining activity at 1 uM by Kinome scan method relative to control; method in brief: as §1
[22] = molecular target: TGF-beta receptor type-2 (Homo sapiens) (UniProt P37173); assay: Inhibition of TGFBR2 (unknown origin) assessed as remaining activity at 1 uM by Kinome scan method relative to control

Sequence of cAMP-dependent protein kinase catalytic subunit PRKX (Homo sapiens) (P51817 whole entry): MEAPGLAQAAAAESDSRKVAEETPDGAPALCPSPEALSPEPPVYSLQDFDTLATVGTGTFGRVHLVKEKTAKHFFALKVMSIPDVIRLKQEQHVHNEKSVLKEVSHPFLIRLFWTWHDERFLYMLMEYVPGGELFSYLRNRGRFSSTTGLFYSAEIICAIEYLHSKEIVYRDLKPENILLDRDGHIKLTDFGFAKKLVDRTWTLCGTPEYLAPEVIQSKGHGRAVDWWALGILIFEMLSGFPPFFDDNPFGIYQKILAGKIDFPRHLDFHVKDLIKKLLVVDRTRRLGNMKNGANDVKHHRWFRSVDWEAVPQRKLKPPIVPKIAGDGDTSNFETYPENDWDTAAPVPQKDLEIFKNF

## CN1C(=O)c2sccc2N(C)c2nc(Nc3ccc(S(N)(=O)=O)cc3)ncc21
[1]
  Activity: 100%
[2]
  Activity: 100%
[3]
  Activity: 94%
[4]
  Activity: 100%
[5]
  IC50: 378 nM
[6]
  Activity: 85%
[7]
  Activity: 91%
[8]
  Activity: 48%
[9]
  Activity: 70%
Mus musculus
  Activity: Active
[10]
  Activity: 45%
[11]
  Activity: 15%
[12]
  Activity: 100%
[13]
  Activity: 100%
[14]
  Activity: 100%
[15]
  MRT inf: 7.34 h
[16]
  Activity: 64%
[17]
  Activity: 98%
[18]
  Activity: 99%
[19]
  Activity: 78%
[20]
  Activity: 90%
[21]
  Activity: 96%
[22]
  Activity: 100%

Source: ChEMBL document CHEMBL5705905, “Pharmacological targeting of kinases MST1 and MST2 augments tissue repair and regeneration” (Sci Transl Med, 2016)
